According to PMC8360206 (Cancer, 2021):
Like-named read-outs stand apart in the source and are kept apart here.

Tests used:
[1] = tested on: patients with R/R AML; details: OTX015 monotherapy ref 10; cited from earlier work
[2] = tested on: relapsed/refractory acute myeloid leukemia; experiment: Clinical activity: IWG response, bone marrow blast change, PFS, OS; assay type: in vivo, human
Summary of the method: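 Adults (≥18 y) with relapsed/refractory AML got the test compound daily in 28-day cycles at 1.5, 2.0 or 2.5 mg as monotherapy. Response followed revised IWG AML criteria, comparing baseline bone marrow with at least 1 on-treatment marrow sample. Marrow was sampled at screening, C2D1 and as clinically indicated. Patients without a postbaseline sample were not evaluable. PFS and OS were summarised descriptively.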

[3] = tested on: DCXR, HEXIM1, CD93, MYC, BCL2, PUMA, BIM gene expression in peripheral blood; assay type: in vivo, human; details: for pharmacodynamic effects (gene modulation) vs dose and drug exposure: peripheral blood, correlation with Cmax, P < .05
Summary of the method: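 Whole blood was drawn before and 6 h after the C1D1 monotherapy dose. RNA from it underwent whole-transcriptome sequencing, and marker expression was given as percent change from baseline. Linear regression related C1D1 plasma Cmax to biomarker change.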

[4] = tested on: patients with relapsed/refractory solid tumors; details: cited from earlier work
[5] = tested on: patients with relapsed/refractory AML; experiment: Safety: treatment‐emergent adverse events and DLTs; assay type: in vivo, human
Summary of the method: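 3 + 3 dose escalation, daily dosing in 28-day cycles. Monotherapy was 1.5, 2.0 or 2.5 mg. TEAEs (first dose to 30 days post-discontinuation) were graded by NCI CTCAE v4.03 in all patients given ≥1 dose.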

[6] = Plasma mivebresib pharmacokinetics; assay type: in vivo, human
[7] = started arms (mono n = 19, combination n = 25)
[8] = PB, 6 hours after MIV‐mono administration, P < .001
[9] = MIV‐mono n = 19, started MIV‐Ven n = 25

## Cc1sc2c(c1C)C(c1ccc(Cl)cc1)=N[C@@H](CC(=O)Nc1ccc(O)cc1)c1nnc(C)n1-2 [OTX015]
[1]
  rate of diarrhea: 34%
  rate of nausea: 22%
  rate of vomiting: 7%

## CCS(=O)(=O)Nc1ccc(Oc2ccc(F)cc2F)c(-c2cn(C)c(=O)c3[nH]ccc23)c1 [mivebresib]
[2]; 19 patients who received MIV‐mono
  response: CRi: 5%
[2]; MIV‐mono 1.5 mg
  median OS: 15.7 weeks
  median PFS: 7.2 weeks
[2]; MIV‐mono 2.0 mg
  median OS: 22.0 weeks
  median PFS: 13.9 weeks
[2]; MIV‐mono 2.5 mg
  median OS: 12.6 weeks
  median PFS: 10.6 weeks
[2]; MIV‐mono 3 patients, MIV‐Ven 4 patients
  patients with FLT3 and NPM1 co‐occurrence who responded / had a reduction in BM blasts: None
[2]; MIV‐mono group
  response: CRi: 1 patient
[2]; assessable patients: 16 MIV‐mono, 15 only MIV‐Ven
  patients with measurable reduction in BM blasts: 44%
[2]; [7]
  Best IWG response: Aplasia: 0 (0) No. of Patients (%)
  Best IWG response: CR: 0 (0) No. of Patients (%)
  Best IWG response: CRi: 1 (5) No. of Patients (%)
  Best IWG response: MLFS: 0 (0) No. of Patients (%)
  Best IWG response: PR: 0 (0) No. of Patients (%)
  Best IWG response: Resistant disease: 15 (79) No. of Patients (%)
  Best IWG response: Unknown: Not assessable or insufficient data: 3 (16) No. of Patients (%)
[3]; 6 hours after MIV‐mono, P < .0005, data not shown
  BIM (proapoptotic gene) expression: increased
[3]; 6 hours after MIV‐mono, P < .01, data not shown
  BCL2 (antiapoptotic gene) expression: inhibited
[3]; 6 hours after MIV‐mono, P < .064, data not shown
  PUMA (proapoptotic gene) expression: increased
[3]; [8]
  CD93 expression: decrease
  DCXR gene expression: increase
  HEXIM1 gene expression: increase
[3]; PB, 6 hours after MIV‐mono administration, P < .083
  MYC expression: decrease
[3]
  pharmacodynamic effects (gene modulation) vs dose and drug exposure: proportional to dose and drug exposure
[3]; listed as MIV‐mono
  pharmacodynamic effects (gene modulation) vs dose and drug exposure: dose‐dependent
[4]
  solid tumor recommended phase 2 dose: 1.5 mg daily
[5]; MIV‐mono n = 19
  anemia, grade ≥3 mivebresib‐related TEAE: 26%
  decreased appetite, TEAE frequency: 58%
  decreased appetite, grade ≥3: 11%
  diarrhea, grade ≥3: no grade ≥3
  fatigue, TEAE frequency: 68%
  fatigue, grade ≥3: 21%
  nausea, grade ≥3: 5%
  pneumonia, serious TEAE: 16%
[5]; [9]
  AML progression (AML), serious TEAE: 16%
  decreased appetite, mivebresib‐related TEAE: 42%
  diarrhea, mivebresib‐related TEAE: 42%
  dysgeusia, mivebresib‐related TEAE: 74%
  febrile neutropenia, serious TEAE: 16%
  grade ≥3 mivebresib‐related TEAEs, patients: 68%
  serious adverse events (serious TEAEs regardless of relatedness), patients: 74%
  thrombocytopenia, grade ≥3 mivebresib‐related TEAE: 32%
[5]; first 4 weeks, all dose levels
  dose‐limiting toxicities (DLTs): No DLTs occurred
[5]; [7]
  ALT increased, AE related to mivebresib: 1 (5) No. of Patients (%)
  AST increased, AE related to mivebresib: 0 (0) No. of Patients (%)
  Anemia, AE related to mivebresib: 7 (37) No. of Patients (%)
  Anemia, TEAE: 13 (68) No. of Patients (%)
  Any TEAEs: 19 (100) No. of Patients (%)
  Cough, TEAE: 6 (32) No. of Patients (%)
  Decreased appetite, AE related to mivebresib: 8 (42) No. of Patients (%)
  Decreased appetite, TEAE: 11 (58) No. of Patients (%)
  Diarrhea, AE related to mivebresib: 8 (42) No. of Patients (%)
  Diarrhea, TEAE: 9 (47) No. of Patients (%)
  Dry mouth, AE related to mivebresib: 2 (11) No. of Patients (%)
  Dysgeusia, AE related to mivebresib: 14 (74) No. of Patients (%)
  Dysgeusia, TEAE: 15 (79) No. of Patients (%)
  Dyspnea, TEAE: 6 (32) No. of Patients (%)
  Epistaxis, AE related to mivebresib: 3 (16) No. of Patients (%)
  Epistaxis, TEAE: 4 (21) No. of Patients (%)
  Fatigue, AE related to mivebresib: 7 (37) No. of Patients (%)
  Fatigue, TEAE: 13 (68) No. of Patients (%)
  Febrile neutropenia, AE related to mivebresib: 0 (0) No. of Patients (%)
  Febrile neutropenia, TEAE: 7 (37) No. of Patients (%)
  Headache, AE related to mivebresib: 0 (0) No. of Patients (%)
  Hyperbilirubinemia, TEAE: 6 (32) No. of Patients (%)
  Hypokalemia, TEAE: 3 (16) No. of Patients (%)
  Hypomagnesemia, TEAE: 2 (11) No. of Patients (%)
  Muscular weakness, TEAE: 7 (37) No. of Patients (%)
  Nausea, AE related to mivebresib: 7 (37) No. of Patients (%)
  Nausea, TEAE: 9 (47) No. of Patients (%)
  Neutrophil count decreased, AE related to mivebresib: 2 (11) No. of Patients (%)
  Platelet count decreased, AE related to mivebresib: 2 (11) No. of Patients (%)
  Stomatitis, AE related to mivebresib: 1 (5) No. of Patients (%)
  Thrombocytopenia, AE related to mivebresib: 7 (37) No. of Patients (%)
  Thrombocytopenia, TEAE: 10 (53) No. of Patients (%)
  Vomiting, AE related to mivebresib: 5 (26) No. of Patients (%)
  Vomiting, TEAE: 6 (32) No. of Patients (%)
  WBC count decreased, AE related to mivebresib: 1 (5) No. of Patients (%)
  Weight decreased, AE related to mivebresib: 2 (11) No. of Patients (%)
[5]; whole study, MIV‐mono and MIV‐Ven
  patients with an AE leading to discontinuation: Seventeen
[6]; AUC0‐24 on C1D8 versus C1D1, daily dosing
  steady‐state accumulation ratio: approximately 2 fold
[6]; dose‐normalized C1D8 Cmax and AUC24 over the studied dosing range
  dose proportionality of PK: approximately dose proportional
[6]; human, plasma, oral
  half-life: 16.4 h
[6]; monotherapy vs combination cohorts
  effect of venetoclax coadministration on mivebresib PK: no effect
